Tested on: luciferase expression in liver
Test: HD-stimulated expression after tail vein dosing, luciferase in liver by BLI
Assay type: in vivo, mice
Conditions: HD-stimulation, 5 min delay, 1 μg pGL3, 0.8 nmol peptide
In short: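 Albino ICR mice (three per group) received polyplex (1 μg pGL3, 0.8 nmol PEGylated peptide) in 50 μl HBM (5 mM Hepes, 0.27 M mannitol, pH 7.4) by tail vein. Saline at 9 wt/vol% body weight (1.8-2.25 ml) was given by tail vein over 5 sec. At 24 hrs, liver BLI under 3% isofluorane, 5 min after i.p. D-luciferin (2.4 mg). Mean and standard deviation reported.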

Row | Substance | fold lower gene transfer relative to peptide 4 polyplexes | gene transfer compared with peptide 1 polyplexes (in words)
1 | (Acr-DLys4)3-Acr-DLys-Cys-PEG [4D] | 5 fold | –
2 | (Acr-DLys)3-Acr-DLys-Cys-PEG [1D] | – | equivalent
